# Assay results pooled from the literature.
# Read-out: cell growth or viability
Structure (SMILES),cell line,technique,time,setting,IC50
CN(C)C(=O)c1cc2cnc(Nc3ccc(-c4ccc5c(=O)cc(N6CCOCC6)oc5c4)cc3)nc2n1C1CCCC1,Kelly,ATP luminescence,72 h,,0.19 µM
COc1ccccc1/C=N/N=C1\C(=O)Nc2ccccc21,HUVEC,MTT,24 h,,235 µg/mL
COc1cc(C(=O)c2nc(-c3ccc4cc[nH]c4c3)c[nH]2)cc(OC)c1OC,PC-3,MTS,72 h,,0.0202 µM
O=C(NO)Nc1nc2ccc(Br)cc2c(=O)n1-c1ccccc1,NIH3T3,MTT,48 h,,122 µM
CC(=O)O[C@H]1[C@H](OC(C)=O)[C@@H](Nc2cc3cccnc3c3ncccc23)OC[C@@H]1OC(C)=O,HFF-1,MTT,48 h,dark,14 µM
CC(=O)Nc1ccc(O)cc1,NIH3T3,,96 h,3D culture,277 µM
CCCn1cnc2ccc(-c3ccc(N4CCC(C)CC4=O)nc3)cc2c1=O (centres unmarked),A549,CCK-8,72 h,,> 10 µM
COc1cccc2c1C(=O)c1c(O)c3c(c(O)c1C2=O)C[C@@](O)(C(=O)CO)C[C@@H]3O[C@H]1C[C@H](N)[C@H](O)[C@H](C)O1,HUVEC,MTT,24 h,,31.2 µM
O=C(Nc1ccc(-c2ccc3ncn(Cc4ccccc4)c(=O)c3c2)cn1)c1ccc(F)cc1,A549,CCK-8,72 h,,> 10 µM
O[C@@H]1[C@@H](O)[C@H](Nc2cc3cccnc3c3ncccc23)OC[C@H]1O,HFF-1,MTT,48 h,dark,42.8 µM
Cc1ccc(NNc2nc3ccc(Br)cc3c(=O)n2-c2ccccc2)cc1,NIH3T3,MTT,48 h,,14.8 µM
CC1=CC(=O)C(C(C)C)=CC1=O,U-251,SRB,48 h,,36.9 µM
NNc1nc2c(Cl)cc(Cl)cc2c(=O)n1-c1ccc(F)cc1,NIH3T3,MTT,48 h,,73.7 µM
CCOc1cc2ncc(C#N)c(Nc3ccc(OCc4ccccn4)c(Cl)c3)c2cc1NC(=O)/C=C/CN(C)C,NCI-H2170,ATP luminescence,,,0.0057 µM
O=C1Nc2ccccc2/C1=N/N=C/c1cccc([N+](=O)[O-])c1,HUVEC,MTT,24 h,,221 µg/mL
NNc1nc2ccc(Br)cc2c(=O)n1-c1ccccc1,NIH3T3,MTT,48 h,,102 µM
CCCCC(=O)Nc1ccc(-c2cnc3ccn(CCC)c(=O)c3c2)cn1,A549,CCK-8,72 h,,> 10 µM
COc1c(Cl)cccc1Nc1c(-c2ccncc2OC[C@@H]2COCCO2)[nH]c2c1C(=O)NCC2,NCI-H2170,ATP luminescence,,,0.0246 µM
CCCCC(=O)Nc1ncc(-c2ccc3ncn(CCC)c(=O)c3c2)cn1,A549,CCK-8,72 h,,1.25 µM
Cc1c(C)c2c(c(C)c1O)CCC(C)(COc1ccc(CC3SC(=O)NC3=O)cc1)O2 (centres unmarked),NIH3T3,,96 h,3D culture,246 µM
